This is a sample that favours compounds with a hit; in the whole collection about 2.6% have one here.
ABHD5 PLIN5 PPI: ABHD5-PLIN5 protein interaction inhibition | Split G. princeps luciferase complementation, luminescence, 4 h | AID 602281 | 360,000 tested, 0.78% active | inhibition, % at 4 µM;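 active = inhibition above the mean inhibition across every tested compound plus 3 SD, cut at about 22% in these data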
Target sequence (Q00G26 whole entry, looked up): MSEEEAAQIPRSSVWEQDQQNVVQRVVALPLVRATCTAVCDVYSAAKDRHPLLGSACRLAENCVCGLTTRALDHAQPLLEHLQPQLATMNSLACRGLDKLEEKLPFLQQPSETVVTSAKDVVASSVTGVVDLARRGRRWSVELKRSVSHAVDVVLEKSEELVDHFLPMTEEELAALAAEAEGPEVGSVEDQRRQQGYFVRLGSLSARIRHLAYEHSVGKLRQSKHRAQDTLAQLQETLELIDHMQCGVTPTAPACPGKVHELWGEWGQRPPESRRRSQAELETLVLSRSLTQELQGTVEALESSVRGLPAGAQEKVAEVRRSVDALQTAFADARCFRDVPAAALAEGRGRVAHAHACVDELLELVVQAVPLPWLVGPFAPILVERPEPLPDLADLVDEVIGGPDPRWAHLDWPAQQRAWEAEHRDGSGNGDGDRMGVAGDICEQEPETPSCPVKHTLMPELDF
Target sequence (Q8WTS1 whole entry, looked up): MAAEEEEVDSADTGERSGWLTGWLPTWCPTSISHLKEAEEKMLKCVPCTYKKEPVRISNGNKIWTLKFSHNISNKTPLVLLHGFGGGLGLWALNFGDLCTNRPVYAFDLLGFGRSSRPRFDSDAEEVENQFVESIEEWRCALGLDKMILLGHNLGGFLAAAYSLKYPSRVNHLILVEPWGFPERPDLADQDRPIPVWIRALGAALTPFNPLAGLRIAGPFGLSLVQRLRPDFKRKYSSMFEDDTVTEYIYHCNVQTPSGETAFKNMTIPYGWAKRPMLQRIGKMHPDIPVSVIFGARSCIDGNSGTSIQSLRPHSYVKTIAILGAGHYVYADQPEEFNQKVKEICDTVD
rCAG binder: molecules binding r(CAG) RNA repeats; r(CAG) RNA repeat, TO-PRO-1 dye displacement fluorescence; inhibition, % at 3 µM; 370,000 tested, 1.3% active; AID 651821;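 active = inhibition above the plate cutoff, the mean of all test compounds on that plate plus 3 SD, cut at about 35% in these data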;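 note: higher means more dye released from RNA so lower well fluorescence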
core dimer inh: blocks dimerization of HCV core protein; inhibition, % at 5 µM; TR-FRET GST/Flag-core106 dimerization, 1536-well; 300,000 tested, 0.33% active;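 active = inhibition above the mean of all tested compounds plus 3 SD, set per screening campaign, cut at about 45% in these data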
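Test system: GST/Flag-tagged HCV core106 proteins; Medium: KF-containing HEPES buffer, pH 7.45, DTT, CHAPS, BSA; Times: compound-protein-antibody incubation 4 h at 22.5 °C; Detection: TR-FRET 671 and 617 nm emission; Benchmarks: wells lacking GST-core106 and wells with excess unlabelled core106.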
NadD inh: blocks S. aureus nicotinate mononucleotide adenylyltransferase | purified NadD enzyme, colorimetric absorbance read-out | inhibition, % at 20 µM | 360,000 tested, 0.78% active | AID 602399; in the data active = inhibition above about 26%
rCAG binder conf: r(CAG) RNA repeat binding, confirmation; shares compounds with rCAG binder; TO-PRO-1 dye displacement fluorescence; inhibition, % at 3 µM; 4,300 tested, 70% active;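 active = inhibition above a per-plate cutoff, the mean inhibition of sample wells plus 3 SD, cut at about 35% in these data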;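 note: loss of TO-PRO-1 fluorescence as compound displaces dye from 1x1 AA loop RNA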
dCAG dye counter: counter-screen for rCAG RNA binders: DNA CAG dye complex inhibitors. shares compounds with rCAG binder. 4,300 tested, 94% active. AID 652068. d(CAG) DNA oligo TO-PRO-1 dye displacement, fluorescence. inhibition, % at 3 µM;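 active = inhibition above its plate's cutoff, the mean test-well inhibition plus 3 SD, cut at about 4.8% in these data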;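 note: hits displace the dye from DNA and so lower well fluorescence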
Each line names hits and unclear results; the compound was inactive in the other large screens (follow-up assays come after a bar, where shown).

CN(C)P1(N(C)C)=NC(C(F)(F)F)=NC(C(F)(F)F)=N1	none
CC(=O)N1CCC2(CC1)CC(=O)c1cc(OCC(=O)N3CCN(C)CC3)ccc1O2	none
N=C1c2ccccc2CN1NC(=O)c1ccco1	none (no result: core dimer inh)
c1ccc2c(c1)[IH]c1ccccc1-2	none (no result: core dimer inh)
O=C1NC(=O)N(Cc2ccccc2)C(=O)/C1=C/C=C/c1ccco1	rCAG binder 44.8 | rCAG binder conf inactive | dCAG dye counter 8.5
Oc1c(Br)cc(Br)cc1Oc1ccc(Br)cc1Br	none (no result: ABHD5 PLIN5 PPI, rCAG binder, NadD inh)
CCN(CC)c1ccc(/C=C2/C(=O)NC(=O)N(Cc3ccco3)C2=O)cc1	none
Cc1cc(Br)ccc1N1C(=O)CC(=O)NC1=O	rCAG binder 40.3 | rCAG binder conf inactive | dCAG dye counter inactive
O=C(Cc1ccc([N+](=O)[O-])cc1)N1CCN(Cc2ccc3c(c2)OCO3)CC1	none
CCN1C(=O)C(=C/C=C/c2ccco2)C(=O)N(CC)C1=S	rCAG binder 56.5 | rCAG binder conf 48.7 | dCAG dye counter 17.2
CC(C)c1ccc(N2C(=O)NC(=O)/C(=C\c3cnc(-c4ccccc4)nc3)C2=O)cc1	none
COc1ccc(CN2C(=O)NC(=O)/C(=C\c3ccco3)C2=O)cc1	rCAG binder 43.1 | rCAG binder conf inactive | dCAG dye counter 12.4
O=C1NC(=O)N(c2cccc(Cl)c2)C(=O)/C1=C\c1ccc(Sc2nc3ccccc3[nH]2)o1	rCAG binder 72.2, NadD inh 65.4 | rCAG binder conf 49.7 | dCAG dye counter 21.9
O=C(NCP(=O)(Oc1ccccc1)Oc1ccccc1)OCc1ccccc1	rCAG binder 68.6 (no result: core dimer inh) | rCAG binder conf inactive | dCAG dye counter inactive
CCc1ccc(N2C(=O)NC(=O)/C(=C/c3cccn3CCOc3ccc(C)cc3)C2=O)cc1	none
Cc1ccc2c(c1)cc1c(=O)n(CC(=O)N3CCC4(CC3)OCCO4)nc(C)n12	none
CC(C)(C#CC(=O)O)OOC(c1ccccc1)(c1ccccc1)c1ccccc1	rCAG binder 52.9 | rCAG binder conf 57.3 | dCAG dye counter 20.3
COc1ccccc1/C=C1\C(=O)NC(=S)N(c2ccccc2)C1=O	none
Cc1cccc(OCCn2cccc2/C=C2/C(=O)NC(=O)N(Cc3ccco3)C2=O)c1	rCAG binder 35.1 | rCAG binder conf inactive | dCAG dye counter 7.7
CCC(NC(=O)OCc1ccccc1)P(=O)(Oc1ccccc1)Oc1ccccc1 (configuration not stated)	none (no result: ABHD5 PLIN5 PPI, core dimer inh, NadD inh)
CN1C(=O)N(C)C(=O)C2(Cc3cc([N+](=O)[O-])ccc3N(C)C2c2ccccc2)C1=O (configuration not stated)	none
COc1cc2c(cc1OC)C13CCN4CC5CCOC6CC(=O)N2C1C6C5CC43 (configuration not stated)	none (no result: core dimer inh)
CCOc1cccc(N2C(=O)/C(=C/c3ccco3)C(=O)NC2=S)c1	rCAG binder 69.3, core dimer inh 60.6 | rCAG binder conf 68.4 | dCAG dye counter 35.2
CC(C)c1ccc(N2C(=O)NC(=O)/C(=C\C=C\c3ccco3)C2=O)cc1	rCAG binder 44.0 (no result: ABHD5 PLIN5 PPI, NadD inh) | rCAG binder conf inactive | dCAG dye counter 12.5
COC(=O)C1C(O)C(C)C(O)C(C)/C=C\C=C(/C)C(=O)Nc2c(C)c(OC(C)=O)c3c(c2O)C(=O)C(C)=C2OCOC(=C23)/C(C)=C/C(C)(O)C(O)C(C)C1O (configuration not stated)	rCAG binder 46.6 | rCAG binder conf inactive | dCAG dye counter 6.5
O=C1NC(=S)N(c2ccccc2)C(=O)/C1=C/c1ccco1	rCAG binder 89.4 | rCAG binder conf 90.0 | dCAG dye counter 63.2
O=[N+]([O-])c1cc(S(=O)(=O)c2ccc(O)c([N+](=O)[O-])c2)ccc1O	rCAG binder 38.3 | rCAG binder conf inactive | dCAG dye counter 7.7
Cc1ccc(CNC2=NCCS2)cc1	none
CC(C)N1C(=O)/C(=C/C=C/c2ccco2)C(=O)N(Cc2ccco2)C1=O	rCAG binder 45.5, core dimer inh 62.8 | rCAG binder conf inactive | dCAG dye counter 10.7
O=P1(N(CCCl)CCCl)NCCCO1 (configuration not stated)	none
O=C1NC(=O)N(CCC2=CCCCC2)C(=O)/C1=C\c1cccs1	rCAG binder 42.0 | rCAG binder conf inactive | dCAG dye counter inactive
CC(=O)c1ccc2c(c1)C1C(Cl)C(Sc3ccccc3[N+](=O)[O-])CC1C(C(=O)O)N2 (configuration not stated)	rCAG binder 87.1 | rCAG binder conf 94.8 | dCAG dye counter 72.7
COc1ccc(/C=C2/C(=O)N(Cc3ccco3)C(=O)N(C(C)C)C2=O)cc1	rCAG binder 59.6, NadD inh 33.5 | rCAG binder conf 76.6 | dCAG dye counter 40.8

From PubChem BioAssay
